Hits are enriched below; roughly 1.8% of the tested compounds scored in any of these assays.
UPR XBP1 act: activators of adaptive XBP1 UPR arm, primary screen, cell-based, CHO-XBP1 luciferase reporter, luminescence, uHTS; IRE1-XBP1 UPR activation; percent of tunicamycin response, DMSO as zero; activation, % at 20 µM; hit rate 0.33% among 330,000; AID 463104, 2010;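 active = versus positive control, 20 µM dose yields 30% or more activation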
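incubation = overnight seeding at 37 °C, 6 h compound treatment at 37 °C | assay system = CHO-XBP1 cells stably carrying IRE1-XBP1-driven luciferase reporter | input = 1000 cells per well | detection = luciferase luminescence | dosing = single point, 20 µM final compound, 1% DMSO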
CHOP UPR activ: activators of apoptotic CHOP UPR arm, primary screen, cell-based, CHO-CHOP luciferase reporter, luminescence, uHTS. UPR activation; percent of tunicamycin response over DMSO baseline. activation, % at 10 µM. hit rate 0.34% among 330,000. AID 449763, 2010;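 active = at 10 µM dose, activation of 40% or more, normalized to positive control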
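Test system: CHO CHOP reporter cells. Input: 500 CHO-CHOP cells per well. Medium: F12 with 10% FBS. Technique: luciferase luminescence. Measure: percent activation relative to tunicamycin control. Dosing: 10 µM compound, 0.5% DMSO. Timing: 16-18 h cell attachment, then 6 h compound exposure, 37 °C.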
Jurkat NFkB inh: inhibitors of induced NF-kB luciferase reporter, primary screen, TCR NF-kB activation inhibitor project, cell-based, luminescence, uHTS | inhibition, % at 4 µM | hit rate 0.53% among 330,000 | Jurkat, PMA/ionomycin-induced NF-kB luciferase reporter; in the data active = inhibition above about 50%
697 NFkB inh: inhibitors of PMA/ionomycin-induced NF-kB reporter, 697 cells, primary screen, B-cell NF-kB inhibitor project, cell-based, luminescence, uHTS; 697 B-cell NF-kB luciferase reporter, 16 h; inhibition, % at 4 µM; hit rate 0.33% among 330,000; AID 435022, 2010; in the data active = inhibition above about 35%
CRFR2-BP antag: antagonists of CRF-BP/CRF-R2 complex, primary screen, cell-based, HEK293, calcium dye fluorescence, uHTS; CRF-induced calcium fluorescence; inhibition, % at 11.8 µM; hit rate 0.59% among 350,000;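 active = inhibition of the ligand-induced calcium signal above about 50% at the single tested concentration, limit read from the data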
UPR CHOP confirm: activators of apoptotic CHOP UPR arm, confirmation, cell-based, CHO-CHOP luciferase reporter, single concentration | shares compounds with CHOP UPR activ | AID 463112, 2010 | hit rate 64% among 1,000 | CHO-CHOP cells, CHOP-luciferase reporter luminescence; percent of tunicamycin response, DMSO as zero | activation, % at 10 µM; in the data active = activation above about 33%
XBP1 UPR conf: IRE1-XBP1 UPR arm activators, confirmation, cell-based, CHO-XBP1 luciferase reporter, luminescence, single concentration; activation, % at 20 µM; shares compounds with UPR XBP1 act; hit rate 63% among 1,000; AID 485299, 2010;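 active = reporter signal at least 30% of the positive control's activation in two or more of four replicate wells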
Large screens that a line does not name were inactive (follow-up assays come after a bar, where shown).

COc1cccc2sc(N3CCN(c4nc5ccccc5s4)CC3)nc12	UPR XBP1 act 94.2, CHOP UPR activ 87.7 | UPR CHOP confirm 42.5 | XBP1 UPR conf 86.2
CN(C)c1ncnc2c1ncn2C1OC(CO)C(O)C1O (centres undefined)	none
Cc1cc(C(=O)CSc2nnc(C3CC3)n2C2CC2)c(C)n1C(C)C	none
Fc1cccc2sc(Nc3nnc(-c4ccccc4)o3)nc12	none
CCc1c(C)sc(NC(=O)c2cccs2)c1C#N	CHOP UPR activ 50 | UPR CHOP confirm inactive
Oc1cccc(-c2nc3c4c(ncn3n2)-c2ccccc2CC42CCCC2)c1	UPR XBP1 act 31.0 | XBP1 UPR conf 50.4
COc1cccc(CNC(=O)COC(=O)CCc2cc(OC)c(OC)c(OC)c2)c1	none
Cc1cccc2cc(C(c3nnnn3Cc3ccccc3)N3CCCc4ccccc43)c(=O)[nH]c12 (centres undefined)	UPR XBP1 act 75.8 | XBP1 UPR conf 27.9
CCOC(=O)C(=CNc1nc(-c2ccccc2)c(C(=O)Nc2ccc(-c3ccccc3)cc2)s1)C(=O)OCC	UPR XBP1 act 209.2, CHOP UPR activ 73.0 | UPR CHOP confirm 43.4 | XBP1 UPR conf 133.1
COc1ccc(-c2cc(-c3ccccc3)c(C#N)c(S(C)(=O)=O)n2)cc1	UPR XBP1 act 44.9, CHOP UPR activ 102.9 | UPR CHOP confirm 118.8 | XBP1 UPR conf 98.7
CCOC(=O)CC(=O)CSc1nc(C)cc(C)c1C#N	none
O=C(Nc1nc(-c2ccc3ccccc3c2)cs1)c1ccc(N2C(=O)CCC2=O)cc1	UPR XBP1 act 44.6, CHOP UPR activ 76.5 | UPR CHOP confirm 56.1 | XBP1 UPR conf 47.0
Cc1ccc(C2=NN(C(=O)CCl)C(c3cccs3)C2)o1 (centres undefined)	CHOP UPR activ 41 | UPR CHOP confirm inactive
O=C(CSc1nc2ccc(Nc3nc(N4CCOCC4)nc(N4CCOCC4)n3)cc2s1)Nc1ccccc1F	UPR XBP1 act 277.4, CHOP UPR activ 106.5 | UPR CHOP confirm 110.6 | XBP1 UPR conf 301.8
COc1ccc2cc(C)c3nnc(SCC(=O)Nc4nc(-c5ccc(F)cc5)cs4)n3c2c1	UPR XBP1 act 215.8, CHOP UPR activ 160.4 | UPR CHOP confirm 88.3 | XBP1 UPR conf 216.5
OC(c1ccccc1)C(Nc1ccccn1)c1ccccc1 (centres undefined)	none (no result: UPR XBP1 act, CHOP UPR activ, Jurkat NFkB inh, 697 NFkB inh)
CCOC(=O)C1=C(Cc2ccc(OC)cc2)C(=O)c2ccccc2C1=O	none (no result: UPR XBP1 act, CHOP UPR activ, Jurkat NFkB inh, 697 NFkB inh)
C[C@H](CO)N1C[C@H](C)[C@H](CN(C)C(=O)Nc2ccc(-c3cccs3)cc2)OCc2cnnn2CCCC1=O	none (no result: UPR XBP1 act, CHOP UPR activ, Jurkat NFkB inh, 697 NFkB inh)
CN1/C(=C\C(=O)COC(=O)c2ccc(O)c(O)c2)C(C)(C)c2ccccc21	UPR XBP1 act 40.6, CHOP UPR activ 96.5 | UPR CHOP confirm 81.2 | XBP1 UPR conf 32.6
O=C(Nc1ccc(-c2nc3cc(NC(=O)c4cccs4)ccc3o2)cc1)c1cccs1	UPR XBP1 act 147.6, CHOP UPR activ 195.2 | UPR CHOP confirm 201.6 | XBP1 UPR conf 324.2
COc1ccc(-c2noc(CCCC(=O)N3CCOCC3)n2)cc1	none
COc1cc(-c2noc(CCC(N)=O)n2)cc(OC)c1OC	none (no result: CRFR2-BP antag)
Cc1nc(SCC(=O)NCC2CCCO2)[nH]c(=O)c1C (centres undefined)	none
CCNC1=C(Cl)C(=O)c2ccccc2C1=O	none
CC(C)(C)C(=O)NC(=S)NNC(=O)c1ccc(-c2ccccc2)cc1	UPR XBP1 act 72.0, CHOP UPR activ 69.2 | UPR CHOP confirm 84.3 | XBP1 UPR conf 49.7
Cc1ccc(C)c(NC(=O)/C(C#N)=C/c2cn(CC(=O)NCc3ccco3)c3ccccc23)c1	UPR XBP1 act 223.7, CHOP UPR activ 111.0 | UPR CHOP confirm 51.0 | XBP1 UPR conf inactive
CCCN(CC(=O)Nc1ccccc1OC)C(=O)c1ccc2[nH]c3c(c2c1)CC(C)CC3 (centres undefined)	none
O=C(COC(=O)c1ccc2[nH]c3c(c2c1)CCCC3)Nc1ccc(Cl)cc1Cl	none
O=C(CNC(=O)c1ccc(Br)o1)NC1CCCCC1	none
CCOC(=O)c1ccc(-c2c(-c3ccc(OC)cc3)oc(=O)c3cc(OC)c(OC)cc23)cc1F	none
COc1cc2nc(NC(=O)c3ccc(Cl)cc3)sc(=O)c2cc1OC	UPR XBP1 act 67.6, CHOP UPR activ 46.9 | UPR CHOP confirm 50.0 | XBP1 UPR conf inactive
NS(=O)(=O)c1ccc(N/N=C2/CCCCC2C2CCCCC2)c([N+](=O)[O-])c1 (centres undefined)	UPR XBP1 act 55 | XBP1 UPR conf 84
CCc1nnc(NC(=O)CSc2nc(-c3ccccc3)cc(-c3ccc(OC)cc3)c2C#N)s1	UPR XBP1 act 58.2, CHOP UPR activ 93.1 | UPR CHOP confirm 104.7 | XBP1 UPR conf inactive
COc1ccc2cc1Oc1ccc(cc1)CC1c3c(cc(OC)c4c3Oc3cc5c(cc3O4)CCNC5C2)CCN1C (centres undefined)	UPR XBP1 act 52.4, CHOP UPR activ 40.7 | UPR CHOP confirm 38.9 | XBP1 UPR conf 29.7
COc1ccc(CCNC(=O)c2nn(C)c3c2CS(=O)(=O)c2ccccc2-3)cc1OC	none
Cn1cc(CN2CCN(c3ccc(Cl)cn3)CC2)c(-c2ccccc2F)n1	none
CC(C)c1ccc(/C=C(\NC(=O)c2ccccc2)C(=O)NCCN2CCOCC2)cc1	none (no result: CRFR2-BP antag)
CCOc1ccc(C2CC(=O)c3c([nH]c(C(=O)OC)c3C)C2)cc1OC (centres undefined)	none
Cc1c(CCOC(=O)CC23CC4CC(CC(C4)C2)C3)sc[n+]1CC(=O)c1ccc(Br)cc1	UPR XBP1 act 34 | XBP1 UPR conf inactive
Cc1cc(C)c(C)c(S(=O)(=O)N2CCC(C(=O)N3CCN(c4ccc(F)cc4)CC3)CC2)c1C	none (no result: UPR XBP1 act, CHOP UPR activ, Jurkat NFkB inh, 697 NFkB inh)
Cc1cc(C)c2c(c1)/C(=N\N=c1\sc3ccccc3n1C)C(=O)N2	UPR XBP1 act 30 | XBP1 UPR conf inactive
Oc1cc(-c2ccncc2)cc2cccnc12	UPR XBP1 act 33.7, CHOP UPR activ 70.4 | UPR CHOP confirm 66.1 | XBP1 UPR conf inactive
Cc1ccc(C)c(S(=O)(=O)NC(C)C(=O)NCc2ccccn2)c1 (centres undefined)	none
O=C(NCc1ccccc1Cl)c1cccc2c1C(=O)c1ccc(-c3ccc(OC(F)(F)F)cc3)cc1S2(=O)=O	UPR XBP1 act 164.0, CHOP UPR activ 127.9 | UPR CHOP confirm 84.8 | XBP1 UPR conf 114.8

Screening results deposited in PubChem by Sanford-Burnham Center for Chemical Genomics.
